From publication PMC7413021 (The Journal of nutritional biochemistry, 2016)

Assay: Measurement of phenolics in plasma
Format: in vivo
Details: 2 months old male mice fed diet containing 25% dried plum for 4 weeks
Procedure, shortened: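 Male C57Bl/6 mice, 2 months old, fed control AIN-93G or diet with 25% test material for 4 weeks (n=8/group). At euthanasia, blood was drawn into lithium-heparin tubes and spun at 6500 rpm for 10 min at 4°C. Plasma was acidified 4:1 with 1% ascorbic acid in saline, purged with nitrogen and stored at −80°C. Quercetin glycosides and caffeic and gallic acid derivatives were profiled by LC/TOF-MS.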

Compared with `COc1cc(CCC(=O)O)ccc1O[C@@H]1O[C@H](C(=O)O)[C@@H](O)[C@H](O)[C@H]1O` [Dihydroferulic acid 4-O-glucuronide], `COc1ccc(CCC(=O)O)cc1O[C@@H]1O[C@H](C(=O)O)[C@@H](O)[C@H](O)[C@H]1O` [Dihydroisoferulic acid 3-O-glucuronide] is 7.8-fold lower in “plasma concentration, CMin” value: 3270 nM for the first, 420 nM for the second.

Going from `COc1cc(/C=C/C(=O)O)ccc1O[C@@H]1O[C@H](C(=O)O)[C@@H](O)[C@H](O)[C@H]1O` [Ferulic acid 4-O-glucuronide] to `COc1ccc(/C=C/C(=O)O)cc1O[C@@H]1O[C@H](C(=O)O)[C@@H](O)[C@H](O)[C@H]1O` [Isoferulic acid 3-O-glucuronide], the “plasma concentration, CMin” value falls from 1100 nM to 20 nM (55-fold).

Going from `COc1cc(CCC(=O)O)ccc1O[C@@H]1O[C@H](C(=O)O)[C@@H](O)[C@H](O)[C@H]1O` [Dihydroferulic acid 4-O-glucuronide] to `COc1ccc(CCC(=O)O)cc1O[C@@H]1O[C@H](C(=O)O)[C@@H](O)[C@H](O)[C@H]1O` [Dihydroisoferulic acid 3-O-glucuronide], the “plasma concentration, Caverage” value falls from 4990 ± 440 nM to 1390 ± 310 nM (3.6-fold).

Going from `COc1cc(/C=C/C(=O)O)ccc1O[C@@H]1O[C@H](C(=O)O)[C@@H](O)[C@H](O)[C@H]1O` [Ferulic acid 4-O-glucuronide] to `COc1ccc(/C=C/C(=O)O)cc1O[C@@H]1O[C@H](C(=O)O)[C@@H](O)[C@H](O)[C@H]1O` [Isoferulic acid 3-O-glucuronide], the “plasma concentration, Caverage” value falls from 3060 ± 450 nM to 800 ± 210 nM (3.8-fold).
